# Experimental data from ChEMBL document CHEMBL4346669, “Novel nannocystin A analogues as anticancer therapeutics: Synthesis, biological evaluations and structure-activity relationship studies” (Eur J Med Chem, 2019).
# Activity calls are given as the source filed them.
# Experiments:
# A549 [1] = test: Antiproliferative activity against human A549 cells assessed as reduction in cell viability measured after 72 hrs by MTT assay; type: functional, cell-based
# Summary of the method: (§1)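 Cells seeded 5×10^3/well, cultured overnight, then exposed to 10, 1, 0.1, 0.01, 0.001 and 0.0001 µM (from 10 mM DMSO stocks diluted in medium; vehicle 1% DMSO PBS) for 72 h at 37 °C. Medium replaced with 0.5 mg/mL MTT for 4 h, formazan dissolved in DMSO, A570 read. IC50 as mean ± SD of three independent experiments.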
# HCT-116 = test: Antiproliferative activity against human HCT116 cells assessed as reduction in cell viability measured after 72 hrs by MTT assay; type: functional, cell-based; summary of the method: as §1
# A549 [2] = test: Inhibition of elongation factor 1-alpha1 expression in human A549 cells at 100 nM after 24 hrs by Western blot analysis; type: functional
# HL-60 = test: Antiproliferative activity against human HL60 cells incubated for 96 hrs by cell-titer-Glo luminescent assay; type: functional, cell-based; conditions: HL-60, 96 h
# A549 [3] = test: Inhibition of colony formation in human A549 cells at 10 nM incubated for 3 days followed by further incubation in drug-free medium and measured after 15 days by crystal violet staining-based inverted microscopic analysis; type: functional, cell-based
# Summary of the method: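 A549 cells were plated at 500 per well in 2 mL medium for 24 h, then treated for 3 days, with drug-free medium replaced every 3 days afterwards. At day 15 after plating, colonies were fixed in 95% ethanol for 15 min, stained with 0.1% crystal violet, and counted; a colony was defined as more than 100 cells. Mean ± SD of three independent experiments.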
# A549 [4] = test: Induction of apoptosis in human A549 cells assessed as late apoptotic cells at 30 nM after 12 hrs by Annexin-V FITC/propidium iodide staining based flow cytometric analysis (reference value: 1.22%); type: functional
# A549 [5] = test: Cell cycle arrest in human A549 cells assessed as accumulation at G1 phase at 30 nM after 24 hrs by propidium iodide/RNase A staining-based flow cytometric analysis (reference value: 57.41%); type: functional
# SH-SY5Y = test: Antiproliferative activity against human SH-SY5Y cells assessed as reduction in cell viability measured after 72 hrs by MTT assay; type: functional, cell-based
# Summary of the method: (§2)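 Cells seeded at 5×10^3 per well and cultured overnight, then exposed for 72 h at 37 °C to six concentrations from 10 µM down to 0.0001 µM (from 10 mM DMSO stock diluted in medium; vehicle 1% DMSO in PBS). MTT at 0.5 mg/mL was added for 4 h, formazan dissolved in DMSO, and A570 read. IC50 given as mean ± SD of three independent experiments.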
# A549 [6] = test: Induction of apoptosis in human A549 cells assessed as early apoptotic cells at 30 nM after 12 hrs by Annexin-V FITC/propidium iodide staining based flow cytometric analysis (reference value: 0.32%); type: functional
# MCF7 = test: Antiproliferative activity against human MCF7 cells assessed as reduction in cell viability measured after 72 hrs by MTT assay; type: functional, cell-based; conditions: MCF7, 72 h; summary of the method: as §2
# A549 [7] = test: Cell cycle arrest in human A549 cells assessed as accumulation at G2 phase at 30 nM after 24 hrs by propidium iodide/RNase A staining-based flow cytometric analysis (reference value: 30.02%); type: functional
# A549 [8] = test: Induction of apoptosis in human A549 cells assessed as necrotic cells at 30 nM after 12 hrs by Annexin-V FITC/propidium iodide staining based flow cytometric analysis (reference value: 1.28%); type: functional
# MDA-MB-231 = test: Antiproliferative activity against human MDA-MB-231 cells assessed as reduction in cell viability measured after 72 hrs by MTT assay; type: functional, cell-based; conditions: MDA-MB-231, 72 h; summary of the method: as §2
# A-375 = test: Antiproliferative activity against human A375 cells assessed as reduction in cell viability measured after 72 hrs by MTT assay; type: functional, cell-based; conditions: A-375, 72 h; summary of the method: as §2
# A549 [9] = test: Cell cycle arrest in human A549 cells assessed as accumulation at S phase at 30 nM after 24 hrs by propidium iodide/RNase A staining-based flow cytometric analysis (reference value: 12.57%); type: functional
# PC-3 = test: Antiproliferative activity against human PC3 cells incubated for 72 hrs by 14C-thymidine incorporation assay; type: functional, cell-based; conditions: PC-3, 72 h
# A549 [10] = test: Induction of apoptosis in human A549 cells assessed as viable cells at 30 nM after 12 hrs by Annexin-V FITC/propidium iodide staining based flow cytometric analysis (reference value: 97.18%); type: functional; conditions: A549, 12 h, read-out: Activity
# [11] = Homo sapiens, A549, 72 h, read-out: IC50
# [12] = Homo sapiens, HCT-116, 72 h, read-out: IC50
Structure (SMILES),IC50 (A549 [1]; [11]),IC50 (HCT-116; [12]),other results
CO[C@@H]1C[C@@H]2O[C@@]2(C)C(=O)N[C@@H](C(C)C)C(=O)N[C@H](Cc2cc(Cl)c(O)c(Cl)c2)C(=O)N[C@@H](C(C)(C)O)C(=O)O[C@H](c2ccccc2)[C@H](C)/C=C/C=C/1C,–,–,IC50 (A549 [1]; a549): Not Active; IC50 (HCT-116; hct-116): Not Active; inhibition (A549 [2]): inactive
CC[C@H](C)[C@@H]1NC(=O)[C@]2(C)O[C@H]2C[C@@H](OC)/C(C)=C/C=C/[C@@H](C)[C@@H](c2ccccc2)OC(=O)[C@H](C(C)(C)O)NC(=O)[C@@H](Cc2cc(Cl)c(O)c(Cl)c2)NC1=O,557 nM,> 1000 nM,–
CC[C@H](C)[C@H]1C(=O)N[C@H](Cc2cc(Cl)c(O)c(Cl)c2)C(=O)N[C@@H](C(C)(C)O)C(=O)O[C@H](c2ccccc2)[C@H](C)/C=C/C=C(\C)[C@H](OC)C[C@@H]2O[C@@]2(C)C(=O)N1C,13.1 nM,17 nM,IC50 (HL-60): 12 nM; inhibition (A549 [3]): Active; Activity (A549 [4]): 22.88%; Activity (A549 [5]): 43.21%; IC50 (SH-SY5Y): 2.1 nM; Activity (A549 [6]): 4.11%; IC50 (MCF7): 8.7 nM; Activity (A549 [7]): 49.41%; Activity (A549 [8]): 11.44%; IC50 (MDA-MB-231): 7.5 nM; IC50 (A-375): 2.4 nM; Activity (A549 [9]): 7.38%; IC50 (PC-3): 1 nM; viability at 0.03 µM (A549 [10]): 61.6%
CO[C@@H]1C/C=C(\C)C(=O)N(C)[C@@H](C(C)C)C(=O)N[C@H](Cc2ccccc2)C(=O)N[C@@H](C(C)C)C(=O)O[C@H](c2ccccc2)[C@H](C)/C=C/C=C/1C,> 100 nM,> 100 nM,–
CO[C@@H]1C/C=C(\C)C(=O)N(C)[C@@H](C(C)C)C(=O)N[C@H](Cc2cc(Cl)c(O)c(Cl)c2)C(=O)N[C@@H](CC(C)C)C(=O)O[C@H](c2ccccc2)[C@H](C)/C=C/C=C/1C,> 100 nM,> 100 nM,–
CO[C@@H]1C/C=C(\C)C(=O)N(C)[C@@H](C(C)C)C(=O)N[C@H](Cc2ccccc2)C(=O)N[C@@H](C(C)C)C(=O)O[C@H](c2ccccc2)C/C=C/C=C/1C,> 100 nM,> 100 nM,–
CO[C@@H]1C[C@@H]2O[C@@]2(C)C(=O)N(C)[C@@H](C(C)C)C(=O)N[C@H](Cc2cc(Cl)c(O)c(Cl)c2)C(=O)N[C@@H](C(C)(C)O)C(=O)O[C@H](c2ccccc2)[C@H](C)/C=C/C=C/1C,3.5 nM,6.7 nM,"inhibition at 0.1 µM (A549 [2]; A549, 24 h): 100%"

# Second part, led by results:
IC50 (A549 [1]; [11]),IC50 (HCT-116; [12]),Structure (SMILES),other results
14.3 nM,20.9 nM,CC[C@H](C)[C@H]1C(=O)N[C@H](Cc2ccccc2)C(=O)N[C@@H](C(C)(C)O)C(=O)O[C@H](c2ccccc2)[C@H](C)/C=C/C=C(\C)[C@H](OC)C[C@@H]2O[C@@]2(C)C(=O)N1C,–
3.2 nM,10.5 nM,CC[C@H](C)[C@H]1C(=O)N[C@H](Cc2cc(Cl)c(O)c(Cl)c2)C(=O)N[C@@H](C(C)C)C(=O)O[C@H](c2ccccc2)[C@H](C)/C=C/C=C(\C)[C@H](OC)C[C@@H]2O[C@@]2(C)C(=O)N1C,–
3.7 nM,25.2 nM,CC[C@H](C)[C@H]1C(=O)N[C@H](Cc2ccc(O)c(OC)c2)C(=O)N[C@@H](C(C)(C)O)C(=O)O[C@H](c2ccccc2)[C@H](C)/C=C/C=C(\C)[C@H](OC)C[C@@H]2O[C@@]2(C)C(=O)N1C,–
90.3 nM,78.2 nM,CC[C@H](C)[C@H]1C(=O)N[C@H](Cc2cc(Cl)c(O)c(Cl)c2)C(=O)N[C@@H](C(C)(C)O)C(=O)O[C@H](c2ccccc2)C/C=C/C=C(\C)[C@H](OC)C[C@@H]2O[C@@]2(C)C(=O)N1C,–
40.5 nM,124 nM,CC[C@H](C)[C@H]1C(=O)N[C@H](Cc2cc(Cl)c(O)c(Cl)c2)C(=O)N[C@@H](C(C)(C)O)C(=O)O[C@H](c2ccccc2)[C@H](C)/C=C/C=C(\C)[C@H](OC)C/C=C/C(=O)N1C,–
10.1 nM,16.7 nM,CC[C@H](C)[C@H]1C(=O)N[C@H](Cc2cc(Cl)c(O)c(Cl)c2)C(=O)N[C@@H](C(C)(C)O)C(=O)O[C@H](c2ccccc2)[C@H](C)/C=C/C=C(\C)[C@H](OC)C/C=C(\C)C(=O)N1C,–
459 nM,366 nM,COc1cccc2c1C(=O)c1c(O)c3c(c(O)c1C2=O)C[C@@](O)(C(=O)CO)C[C@@H]3O[C@H]1C[C@H](N)[C@H](O)[C@H](C)O1 [DOXORUBICIN],–
13.1 nM,60.3 nM,CC/C1=C\C=C\[C@@H](C)[C@@H](c2ccccc2)OC(=O)[C@H](C(C)C)NC(=O)[C@@H](Cc2cc(Cl)c(O)c(Cl)c2)NC(=O)[C@H](C(C)C)N(C)C(=O)/C(C)=C/C[C@H]1OC,–
35.9 nM,59.7 nM,CO[C@@H]1C/C=C(\C)C(=O)N(C)[C@@H](C(C)C)C(=O)N[C@H](Cc2ccc(O)cc2)C(=O)N[C@@H](C(C)C)C(=O)O[C@H](c2ccccc2)[C@H](C)/C=C/C=C/1C,–
21.6 nM,42.1 nM,CO[C@@H]1C/C=C(\C)C(=O)N(C)[C@@H](C(C)C)C(=O)N[C@H](Cc2cc(Cl)c(O)c(Cl)c2)C(=O)N[C@@H](C(C)C)C(=O)O[C@H](c2ccccc2)[C@H](C)/C=C/C=C/1C,–
